Shown are actives, neighbours in structure and some others; about 4.6% of the full set was active somewhere.
TAAR1 antag: antagonists of human TAAR1; Q96RJ0; CHO RD-HGA16 TAAR1, Fluo-8 calcium fluorescence, antagonist; inhibition, % at 3 µM; hit rate 1.5% among 360,000; AID 624466;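 active means inhibition above a per-plate cutoff, the mean inhibition of test compounds on that plate plus 3 SD, cut at about 49% in these data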;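 further: 0% = DMSO plus EC80 beta-PEA response and 100% = DMSO alone without agonist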
Target sequence (Q96RJ0 whole entry, looked up): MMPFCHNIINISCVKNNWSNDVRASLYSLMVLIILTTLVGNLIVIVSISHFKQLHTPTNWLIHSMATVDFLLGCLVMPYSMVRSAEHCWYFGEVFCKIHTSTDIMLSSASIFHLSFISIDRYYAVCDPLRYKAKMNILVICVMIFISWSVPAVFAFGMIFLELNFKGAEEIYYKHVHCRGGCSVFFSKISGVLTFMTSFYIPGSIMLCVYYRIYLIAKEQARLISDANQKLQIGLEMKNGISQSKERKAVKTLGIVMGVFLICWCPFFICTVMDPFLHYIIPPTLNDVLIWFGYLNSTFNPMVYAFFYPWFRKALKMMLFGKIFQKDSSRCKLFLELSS
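Material: RD-HGA16 CHO cells with stable hTAAR1 and Gα16; Dosing: single nominal final test compound concentration of 3 µM; Schedule: seeding 17-24 h prior, 75-min 37 °C, 30-min RT dye loading; Detection: kinetic Fluo-8 calcium fluorescence measurement; Measure: % inhibition from peak post-agonist over basal fluorescence ratio; Benchmarks: vehicle and agonist controls.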
OX1R antag-1: human HCRTR1 antagonism. O43613. CHO/OX1R cells, Fluo-8 calcium fluorescence, orexin A. inhibition, % at 5 µM. hit rate 0.43% among 330,000;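 active means inhibition above its plate's threshold, mean inhibition of all tested compounds on the plate plus 3 SD, cut at about 37% in these data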;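 further: 0% = orexin A challenge wells and 100% = SB-334867-A antagonist wells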
OX1R antag-2: antagonists of human orexin 1 receptor (OX1R). O43613. OX1R-expressing cells, FRET antagonist read-out. inhibition, % at 6.6 µM. hit rate 1.8% among 330,000; in the data active means inhibition mostly above about 38%, no sharp cut-off; inactive means mostly below about 40%;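 further: 0% = agonist challenge alone and 100% = reference antagonist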
GPR7 antag: blocks human GPR7 receptor signaling. GPR7-expressing cells, fluorescence antagonist assay. P48145. hit rate 1.1% among 290,000. inhibition, % at 4.4 µM; in the data active means inhibition above about 16%, passing the limit was not always enough;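 further: cells stimulated with the agonist NPW; 0% = agonist with vehicle and 100% = vehicle without agonist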
Target sequence (P48145 whole entry, looked up): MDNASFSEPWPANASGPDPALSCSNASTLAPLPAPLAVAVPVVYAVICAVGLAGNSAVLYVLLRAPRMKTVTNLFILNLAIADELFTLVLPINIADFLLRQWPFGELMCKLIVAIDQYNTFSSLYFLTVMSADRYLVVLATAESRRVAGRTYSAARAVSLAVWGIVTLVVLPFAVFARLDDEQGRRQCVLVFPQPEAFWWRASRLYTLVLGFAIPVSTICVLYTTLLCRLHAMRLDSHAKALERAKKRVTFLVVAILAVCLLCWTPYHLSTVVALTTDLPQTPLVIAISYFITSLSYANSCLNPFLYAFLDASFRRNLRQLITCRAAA
TAAR1 ag: human TAAR1 agonism | hit rate 0.99% among 360,000 | CHO RD-HGA16 TAAR1, Fluo-8 calcium fluorescence; vehicle wells 0%, saturating PEA agonist 100% | activation, % at 3 µM | Q96RJ0;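 active means activation above the mean activation of all test compounds in the run plus 3 SD, cut at about 38% in these data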
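Test system: RD-HGA16 (CHO) cells co-expressing Gα16 and hTAAR1; dosing: one-point dosing at 3 µM (nominal); timing: 17-24 h seeding, 75 min 37 °C dye, 30 min RT; signal: kinetic Fluo-8 calcium fluorescence; read-out basis: % activation relative to PEA EC100 response; controls: DMSO and PEA EC100; replicates: n 1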
CHO parental Ca: signal in parental CHO cells, OX1R antagonist counter-screen | parental CHO-K1, ATP-induced calcium, Fluo-8 fluorescence | inhibition, % at 5.6 µM | hit rate 0.63% among 330,000;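 active means inhibition above that plate's mean sample inhibition plus 3 SD, cut at about 26% in these data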;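 further: 0% = ATP-challenged DMSO wells and 100% = DMSO wells without ATP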
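Test system: untransfected parental CHO cell line. Compound: one dose, 5.6 µM nominal. Detection: intracellular calcium via Fluo-8 no-wash fluorescent dye. Measure: % inhibition. Benchmarks: ATP-challenged DMSO wells low, unchallenged DMSO wells high.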
TAAR1 ag confirm: human TAAR1 agonism, confirmed. activation, % at 3 µM. hit rate 82% among 2,400. CHO RD-HGA16 TAAR1, Fluo-8 calcium fluorescence; scaled: DMSO 0%, maximal phenethylamine 100%. shares compounds with TAAR1 ag;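 active means activation above a cutoff set at the run's mean compound activation plus 3 SD, cut at about 39% in these data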
Ga16 ag counter: counter-screen for TAAR1 agonists: nonselective agonists in parental cells. hit rate 50% among 2,400. activation, % at 3 µM. shares compounds with TAAR1 ag. CHO-Ga16 parental, Fluo-8 calcium fluorescence; normalized to maximal ATP response, DMSO zero;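 active means activation above the run cutoff, the mean activation over all tested wells plus 3 SD, cut at about 12% in these data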;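 further: 0% = DMSO wells and 100% = maximal ATP response on the peak over basal ratio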
TAAR1 desensitize: TAAR1 response desensitization, agonist counter-screen | hit rate 46% among 2,400 | inhibition, % at 3 µM | CHO RD-HGA16 hTAAR1, Fluo-8 calcium, beta-PEA response inhibition | shares compounds with TAAR1 ag;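 active means inhibition above the run cutoff, the mean inhibition of all test compounds plus 3 SD, cut at about 49% in these data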;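 further: beta-PEA stimulus applied at its EC80; loss of beta-PEA calcium signal after compound pretreatment read as receptor desensitization; 0% = DMSO with beta-PEA at EC80 and 100% = DMSO alone without agonist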
Ga16 antag count: nonselective Ga16 antagonism, counter-screen | AID 651952 | inhibition, % at 3 µM | hit rate 39% among 2,400 | shares compounds with TAAR1 ag | CHO-Ga16 ATP-induced calcium, Fluo-8 fluorescence;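 active means inhibition above the plate's mean compound inhibition plus 3 SD, computed per plate, cut at about 22% in these data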;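 further: 0% = EC80 ATP with DMSO and 100% = DMSO wells without ATP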
An asterisk follows results filed as active; / = not tested or not shown.

SMILES	TAAR1 antag	OX1R antag-1	OX1R antag-2	GPR7 antag	TAAR1 ag	CHO parental Ca	TAAR1 ag confirm	Ga16 ag counter	TAAR1 desensitize	Ga16 antag count
CC(=O)Nc1cccc(NC(=O)C(=O)NCC(c2ccco2)N2CCc3ccccc3C2)c1 (stereo not drawn)	1	-29	9	/	57*	-5	63*	10	54*	31*
O=C(NCCc1ccccc1)c1coc(=O)c(Br)c1	80*	/	/	-7	87*	/	94*	1	80*	8
CC(C)[C@H](NS(=O)(=O)c1ccc(F)cc1F)C(=O)N1CCC[C@H]1C(=O)NCc1ccccc1	-24	/	/	/	1	/	/	/	/	/
CSc1ccc(CN2CCC2(C)C(=O)NC2CCc3ccccc32)cc1 (stereo not drawn)	-25	/	/	/	6	/	/	/	/	/
Cc1nn(CC(=O)Nc2c(C)n(C)n(-c3ccccc3)c2=O)c(C)c1[N+](=O)[O-]	-8	-7	11	6	4	-8	/	/	/	/
NC(=NCCc1ccccc1)NC(=O)c1cc(Cl)ccc1O	77*	7	17	/	90*	-9	91*	4	94*	23*
Cc1ccccc1C(=O)N1CCN(c2ccc(NC(=O)c3cccc(OC(C)C)c3)cc2)CC1	-22	-18	24	-16	3	-11	/	/	/	/
Cc1cc(C)c2c(=O)n(CC(=O)Nc3cccc(Cl)c3C)sc2n1	86*	3	8	20	103*	6	96*	72*	89*	75*
Fc1cc(F)c(C2SCCN2C(=S)Nc2cccc(C(F)(F)F)c2)c(F)c1 (stereo not drawn)	3	0	-4	10	66*	-4	52*	31*	56*	38*
NC(Cc1ccccc1)c1csc(Nc2nccc(C(F)(F)F)n2)n1 (stereo not drawn)	20	/	/	/	67*	/	86*	55*	43	48*
Cc1nn(CC(=O)N2CCc3ccccc3C2)c(C)c1[N+](=O)[O-]	-13	-9	49	7	58*	4	69*	1	23	3
COCCNC(=O)C1(C)CCN(C(=O)c2ccc3sccc3c2)C1 (stereo not drawn)	-17	/	/	/	1	/	/	/	/	/
COc1ccc(NC(=O)CSc2ccc3c4c(cccc24)C(=O)c2ccccc2-3)cc1	37	3	1	-5	20	4	/	/	/	/
O=c1c2ccccc2sn1-c1ccc(Cl)cc1	25	/	/	/	28	/	/	/	/	/
OC(c1ccc(CN2CCCCC2)cc1)c1ncc(-c2ccccc2)[nH]1 (stereo not drawn)	-24	/	/	/	2	/	/	/	/	/
COCCN1C(=O)CCC1(C)C(=O)NC1CCCCC1 (stereo not drawn)	-5	/	/	/	0	/	/	/	/	/
O=C(O)c1ccccc1C(=O)NCC(O)c1ccccc1 (stereo not drawn)	7	-8	13	-11	72*	-26	96*	2	62*	4
CCc1ccccc1NC(=O)c1cc(-c2cccc(O)c2)on1	8	-5	14	-16	7	-9	/	/	/	/
CN(CCc1ccccc1)C(=O)CC1C(=O)NCCN1Cc1ccccn1 (stereo not drawn)	42	/	/	/	63*	/	71*	3	60*	8
COc1ccc(Nc2nc(N3CCCC3)c3ccccc3n2)cc1	48	1	30	2	67*	-2	89*	9	86*	19
COc1ccc(Nc2cc(C)nc(N3CCOCC3)n2)cc1	3	-7	20	-17	49*	-6	70*	5	38	6
N#CC(C#N)=Cc1cc2ccccc2nc1N1CCOCC1	-6	1	14	-11	1	-6	/	/	/	/
OC(c1ccccc1)(C1CCCCC1)C(CN1CCOCC1)c1ccccc1 (stereo not drawn)	3	-58	4	-48	52*	-43	59*	33*	29	8
O=C(NCCO)c1ccc(-c2nnc(Nc3ccc(O)cc3)c3ccccc23)cc1	-6	0	1	-7	3	-8	/	/	/	/
CN(c1cccc(F)c1)c1cc2c(c3c1ccn3C)C1CCC2O1 (stereo not drawn)	-18	/	/	/	-1	/	/	/	/	/
SMILES	TAAR1 antag	OX1R antag-1	OX1R antag-2	GPR7 antag	TAAR1 ag	CHO parental Ca	TAAR1 ag confirm	Ga16 ag counter	TAAR1 desensitize	Ga16 antag count
Cc1ccc2nc(SCC(=O)N3CCCc4ccccc43)nc(=O)n2c1	-14	/	/	/	2	/	/	/	/	/
O=C(Nc1ccc2c(c1)OCO2)c1cc(C2CCCCN2C(=O)c2ccccc2)on1 (stereo not drawn)	6	/	/	/	1	/	/	/	/	/
COC(=O)c1cc(NC(=O)CN2C(=O)CSC2=O)ccc1Cl	6	-1	11	-3	70*	-8	5	1	-7	2
COc1cccc(NC(=O)C2CCN(C(=O)[C@@H]3Cc4ccccc4CN3)CC2)c1	8	-9	-5	-10	1	15	/	/	/	/
O=C1NC2(CCCCC2)C(=O)N1Cc1cccc(C(F)(F)F)c1	-19	-20	14	0	71*	-1	3	0	-7	9
CNc1nc(NCCOc2ccccc2Cl)c2sccc2n1	72*	/	/	/	72*	/	51*	50*	57*	47*
Nc1nonc1-n1nnc(C(=O)N/N=C/c2ccoc2)c1-c1ccccc1	8	-9	21	-9	85*	-6	53*	46*	10	13
O=C(NCCc1ccccc1)c1ccc([N+](=O)[O-])cc1	32	-12	21	2	56*	-6	97*	5	57*	-4
Clc1cccc2c3c([nH]c12)CCNC3	41	-1	-1	-10	60*	-2	87*	4	66*	1
O=c1[nH]c(=O)n(C(c2ccccc2)c2ccccc2)cc1Br	-24	-15	7	-8	4	-2	/	/	/	/
O=S1(=O)CCSC[C@@H](CN2CCN(c3ccccc3)CC2)N1	-1	/	/	/	0	/	/	/	/	/
CC(OC(=O)c1cc2sccc2n1C)C(=O)NCc1ccc(F)cc1 (stereo not drawn)	51*	-20	20	0	50*	37*	18	17*	4	10
CC12CCC3c4cc(CN5CCOCC5)c(O)cc4CCC3C1CCC2=O (stereo not drawn)	-3	/	/	/	2	/	/	/	/	/

Screens from PubChem.
